In data set [1] the target is T1, Lysyl oxidase homolog 2 (Homo sapiens, UniProt Q9Y4K0).
T1 sequence (Q9Y4K0 whole entry): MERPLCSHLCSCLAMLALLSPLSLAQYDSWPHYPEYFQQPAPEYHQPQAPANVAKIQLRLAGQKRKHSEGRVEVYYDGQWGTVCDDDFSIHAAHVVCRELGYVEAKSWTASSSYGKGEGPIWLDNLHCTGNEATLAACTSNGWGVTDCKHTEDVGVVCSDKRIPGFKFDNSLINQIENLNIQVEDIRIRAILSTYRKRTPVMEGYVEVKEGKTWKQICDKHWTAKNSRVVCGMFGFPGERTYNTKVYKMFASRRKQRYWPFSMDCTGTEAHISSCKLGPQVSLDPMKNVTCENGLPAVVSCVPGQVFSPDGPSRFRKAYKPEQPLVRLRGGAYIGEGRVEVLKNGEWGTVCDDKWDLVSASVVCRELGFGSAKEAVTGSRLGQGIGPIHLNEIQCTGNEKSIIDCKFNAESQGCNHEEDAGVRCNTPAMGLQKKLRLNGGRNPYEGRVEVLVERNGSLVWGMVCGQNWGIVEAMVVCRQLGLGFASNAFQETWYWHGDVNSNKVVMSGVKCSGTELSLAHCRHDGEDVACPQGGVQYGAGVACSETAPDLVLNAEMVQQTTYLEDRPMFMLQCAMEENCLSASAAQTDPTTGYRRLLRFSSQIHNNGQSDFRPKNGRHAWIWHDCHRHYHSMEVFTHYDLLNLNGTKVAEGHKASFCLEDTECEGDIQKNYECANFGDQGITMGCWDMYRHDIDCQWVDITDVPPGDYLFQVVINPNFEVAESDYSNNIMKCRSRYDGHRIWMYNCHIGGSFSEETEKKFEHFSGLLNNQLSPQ
Description: Inhibition of recombinant human C-terminal His-tagged […] (1-774 residues) expressed in mouse myeloma cells using putrescine as substrate preincubated with enzyme for 30 mins followed by substrate addition and measured every 2.5 mins for 30 mins by Amplex-Red oxidation assay. As to conditions: read-out: pIC50 (converted). In outline: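 LOXL2 enzyme preincubated with compound for 30 min at 37 °C, then Amplex Red (120 µM) / HRP (1.5 U/mL) mix containing 5 mM putrescine added. Buffer: 1.2 M urea, 50 mM sodium borate, pH 8.2. H2O2 fluorescence (ex 565/em 590) read every 2.5 min for 30 min at 37 °C; BAPN 100 µM as positive control; n≥2.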

In data set [2] the target is T2, Protein-lysine 6-oxidase (Bos taurus, UniProt P33072).
T2 sequence (P33072 whole entry): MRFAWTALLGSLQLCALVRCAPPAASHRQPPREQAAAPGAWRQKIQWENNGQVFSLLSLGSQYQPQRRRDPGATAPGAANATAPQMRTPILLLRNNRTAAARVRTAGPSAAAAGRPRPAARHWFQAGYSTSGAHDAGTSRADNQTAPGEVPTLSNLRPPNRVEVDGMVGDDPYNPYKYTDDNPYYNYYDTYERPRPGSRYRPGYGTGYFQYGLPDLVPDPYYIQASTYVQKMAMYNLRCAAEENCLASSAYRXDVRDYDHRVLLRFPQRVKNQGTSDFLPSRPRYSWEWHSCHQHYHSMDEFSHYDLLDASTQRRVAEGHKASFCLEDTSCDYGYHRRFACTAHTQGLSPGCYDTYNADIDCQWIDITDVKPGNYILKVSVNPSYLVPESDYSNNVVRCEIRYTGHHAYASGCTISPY
Description: Inhibition of LOX in bovine aorta using putrescine as substrate preincubated with enzyme for 30 mins followed by substrate addition and measured every 2.5 mins for 30 mins by Amplex-Red oxidation assay. The data set is classed as tissue-based. To be noted: read-out: pIC50 (converted). The method in brief:
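LOX extracted from calf aorta after PBS washing with 4 M urea/50 mM borate pH 8.2, concentrated on 10 kDa filters into 1.2 M urea/borate with protease inhibitors. Preincubated 30 min at 37 °C with compound, then Amplex Red/HRP with 10 mM putrescine; fluorescence read every 2.5 min for 30 min.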

Data set [3] has as its target T3, Amine oxidase [copper-containing] 3 (Homo sapiens, UniProt Q16853).
T3 sequence (Q16853 whole entry): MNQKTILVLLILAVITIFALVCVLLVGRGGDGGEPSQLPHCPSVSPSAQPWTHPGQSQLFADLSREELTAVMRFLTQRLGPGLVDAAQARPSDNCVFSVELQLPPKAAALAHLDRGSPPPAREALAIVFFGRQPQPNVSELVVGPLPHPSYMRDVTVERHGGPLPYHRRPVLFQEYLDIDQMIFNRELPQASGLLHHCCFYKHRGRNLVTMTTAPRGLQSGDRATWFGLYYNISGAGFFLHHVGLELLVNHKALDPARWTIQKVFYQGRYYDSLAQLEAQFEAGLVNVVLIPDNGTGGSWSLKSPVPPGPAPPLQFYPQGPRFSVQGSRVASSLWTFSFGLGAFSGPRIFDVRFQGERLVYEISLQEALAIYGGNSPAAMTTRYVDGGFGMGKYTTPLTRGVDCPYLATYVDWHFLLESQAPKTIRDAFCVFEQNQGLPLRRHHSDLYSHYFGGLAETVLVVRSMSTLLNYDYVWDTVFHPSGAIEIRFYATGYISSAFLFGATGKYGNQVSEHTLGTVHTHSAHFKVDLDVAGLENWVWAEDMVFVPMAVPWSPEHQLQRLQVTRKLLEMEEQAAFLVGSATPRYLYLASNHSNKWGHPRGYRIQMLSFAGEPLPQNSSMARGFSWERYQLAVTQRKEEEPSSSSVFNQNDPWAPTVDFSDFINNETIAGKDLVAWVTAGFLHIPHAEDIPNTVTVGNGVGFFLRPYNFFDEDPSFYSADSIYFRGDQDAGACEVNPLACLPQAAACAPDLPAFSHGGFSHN
Description: Substrate activity at recombinant human SSAO assessed as compound oxidation by measuring oxidative turnover at 30 uM measured for 40 mins by horseradish peroxidase-coupled amplex red reagent-based fluorometric assay relative to DMSO. It is filed as ADME. In outline:
(§1)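 Compound oxidation measured without substrate by peroxidase-coupled fluorometric read-out of resorufin formation over 40 min at 37 °C in HEPES buffer. Amplex Red 20 µM, HRP 4 U/ml, test compound at final 30 µM. Enzyme source was human recombinant SSAO or AOC4 from diluted dog serum. Benzylamine at 600 µM served as positive control. Signal is expressed relative to DMSO-only background, so a value near 1 means no turnover.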

In data set [4] the target is T4, Amine oxidase [flavin-containing] B (Homo sapiens, UniProt P27338).
T4 sequence (P27338 whole entry): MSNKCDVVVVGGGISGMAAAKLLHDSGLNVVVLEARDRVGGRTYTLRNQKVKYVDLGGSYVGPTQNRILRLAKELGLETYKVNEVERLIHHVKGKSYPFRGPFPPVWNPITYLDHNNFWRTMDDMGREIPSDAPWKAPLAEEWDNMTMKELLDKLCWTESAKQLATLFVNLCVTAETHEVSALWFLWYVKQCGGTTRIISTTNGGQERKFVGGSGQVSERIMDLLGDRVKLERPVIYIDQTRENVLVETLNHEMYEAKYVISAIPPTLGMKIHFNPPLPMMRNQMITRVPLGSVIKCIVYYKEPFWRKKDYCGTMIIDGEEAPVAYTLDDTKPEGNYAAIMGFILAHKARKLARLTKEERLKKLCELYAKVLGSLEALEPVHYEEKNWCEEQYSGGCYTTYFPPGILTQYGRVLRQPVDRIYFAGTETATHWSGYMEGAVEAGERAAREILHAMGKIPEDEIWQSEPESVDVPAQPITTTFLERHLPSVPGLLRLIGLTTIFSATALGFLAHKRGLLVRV
Description: Inhibition of recombinant human MAOB expressed in baculovirus infected in BTI cells using benzylamine as substrate preincubated with enzyme for 30 mins followed by substrate addition and measured every 2.5 mins for 30 mins by Amplex-Red oxidation assay. To be noted: read-out: pIC50 (converted).

Data set [5] has as its target T3, Amine oxidase [copper-containing] 3. Nature of the data set: Inhibition of recombinant human SSAO using benzylamine as substrate preincubated with enzyme for 30 mins followed by substrate addition and measured every 2.5 mins for 30 mins by Amplex-Red oxidation assay. To be noted: read-out: pIC50 (converted).
The species named for data set [6] is Homo sapiens. Description: Displacement of [3H]PK11195 from human recombinant peripheral benzodiazepine receptor at 10 uM incubated for 15 mins by scintillation counting method. The method in brief:
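Single-concentration screen at 10 µM in a panel of 119 enzyme and receptor targets under standard conditions; >50% inhibition of radioligand binding counted as a hit.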

The target in data set [7] is T5, Lysyl oxidase homolog 2 (Homo sapiens) (UniProt Q9Y4K0).
T5 sequence (whole entry): T1 sequence (Q9Y4K0 whole entry)
Description: Inhibition of recombinant human LOXL2 assessed as inhibition of collagen cross linking compound replenishment for 5 days and measured on day 7 by UPLC-ESI-MS/MS analysis.

For data set [8], the target named is T5, Lysyl oxidase homolog 2 (Homo sapiens). Description: Substrate competitive inhibition of recombinant human C-terminal His-tagged […] (1-774 residues) expressed in mouse myeloma cells using different concentrations of putrescine as substrate preincubated with enzyme for 30 mins followed by substrate addition and measured every 2.5 mins for 30 mins by substrate competition based Amplex-Red oxidation assay. In outline:
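Recombinant LOXL2 incubated with inhibitor plus a range of putrescine concentrations before the reaction mix was added (120 µM Amplex Red, 1.5 U/mL HRP). Buffer was 1.2 M urea, 50 mM sodium borate, pH 8.2. Fluorescence (ex 565/em 590 nm) read every 2.5 min for 30 min at 37 °C.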

Data set [9] shares this target. Nature of the data set: Irreversible inhibition of recombinant human C-terminal His-tagged […] (1-774 residues) expressed in mouse myeloma cells assessed as maximal inhibition at 30XIC50 incubated for 60 mins followed by 100-fold dilution prior to addition of putrescine as substrate and measured after 30 mins by jump dilution assay based Amplex-Red oxidation assay relative to control. In outline: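 LOXL2 soaked 60 min at 37 °C with inhibitor at 30× IC50. Diluted 50-fold in assay buffer (1.2 M urea, 50 mM borate, pH 8.2), then 1:2 with reaction mix of Amplex Red 120 µM, HRP 1.5 U/mL and putrescine. Read out 30 min after substrate addition (ex 565/em 590, 37 °C). Percent activity followed over time after dilution.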

Data set [10] has the same target. Description: Time-dependent inhibition of recombinant human C-terminal His-tagged […] (1-774 residues) expressed in mouse myeloma cells assessed as inactivation constant using putrescine as substrate by kitz-wilson plot analysis. The method in brief: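 Recombinant human LOXL2 preincubated with inhibitor for varying times at 37 °C, then 5 mM putrescine added with 120 µM Amplex Red and 1.5 U/mL HRP. Buffer was 1.2 M urea, 50 mM sodium borate, pH 8.2. Fluorescence read every 2.5 min for 30 min. Apparent Ki and kinact derived by Kitz–Wilson analysis.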

For data set [11] the target is unchanged. Nature of the data set: Inhibition of recombinant human C-terminal His-tagged […] (1-774 residues) expressed in mouse myeloma cells at 10XIC50 preincubated with bound enzyme for 30 mins followed by drug wash-out and later incubated with putrescine substrate and measured after 30 mins by Amplex-Red oxidation assay. The data set is classed as cell-based.

A short description of data set [12]: Selectivity index, ratio of IC50 for recombinant human C-terminal His-tagged […] (1-774 residues) expressed in mouse myeloma cells to IC50 for LOX in bovine aorta.
A short description of data set [13]: Substrate activity at AOC4 in dog serum assessed as compound oxidation by measuring oxidative turnover at 30 uM measured for 40 mins by horseradish peroxidase-coupled amplex red reagent-based fluorometric assay relative to DMSO. It is filed as ADME, cell-free, Canis lupus familiaris. The method in brief: as §1
The target in data set [14] is T5, Lysyl oxidase homolog 2 (Homo sapiens). Nature of the data set: Inhibition of recombinant human C-terminal His-tagged […] (1-774 residues) expressed in mouse myeloma cells assessed as recovery of enzyme activity at 10XIC50 preincubated with bound enzyme for 30 mins followed by drug wash-out and later incubated with putrescine substrate and measured after 30 mins by Amplex-Red oxidation assay. It is filed as cell-based. On the set-up: scale not given: the % may be the effect or the level left.

Data set [15] concerns the target T1, Lysyl oxidase homolog 2. Nature of the data set: Substrate activity at recombinant human C-terminal His-tagged […] (1-774 residues) expressed in mouse myeloma cells assessed as oxidative turnover at 30 uM measured after 30 mins by horseradish peroxidase-coupled amplex red reagent-based fluorescence assay relative to DMSO. To be noted: 0.5 h. The data set is classed as ADME, cell-based. The method in brief: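 LOXL2 incubated with compound, no substrate present. Hydrogen peroxide generation read by Amplex Red/HRP fluorescence (ex 565, em 590 nm). Oxidative turnover at 30 min expressed relative to DMSO.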

Calls of active or inactive are those of the source. The calls are words filed in the database; no cut-off is given here.

Turning to `CN(C)S(=O)(=O)c1ccc(OCc2cn(C/C(F)=C/CN)nn2)cc1.Cl`, the IC50 in data set [1] was 50.1 nM; in data set [2], 794 nM; in [4], 126 nM; in data set [5], over 31600 nM. The “fold change (FC)” value in data set [3] is listed as over 4.

For `Cc1c(-c2cccc(S(=O)(=O)N(C)C)c2)c2cc(C(=O)O)ccc2n1C/C(F)=C/CN`, the inhibition was over 50% in [6] and “Dose-dependent effect” in data set [7]. For the same compound, the inhibition result in data set [8] and in [11] was “Active” each time. Moreover, the Imax in data set [9] is over 80%. Further, in data set [10], the Kinact came out at 0.89 min⁻¹. In addition, the IC50 ratio in [12] was over 300.

Take `Cc1c(-c2cccc(S(=O)(=O)N(C)C)c2)c2ncccc2n1C/C(F)=C/CN.Cl`: the IC50 was 20 nM in data set [1] and 1260 nM in data set [2]. Further, the “fold change (FC)” value in data set [3] is on record as 1.6; in data set [13], 6.4. Also, the IC50 ratio in data set [12] came out at 70.

Take `Cc1c(-c2cccc(S(=O)(=O)N(C)C)c2)c2cc(C(=O)O)ccc2n1C/C=C/CN.Cl`: the results for the IC50 in data set [1] and in [2] were 794 nM and 3160 nM, respectively. The “fold change (FC)” value in data set [3] was determined as 1; in data set [13], 1.3; in [15], 6. Further, the Activity in data set [14] amounted to 75%.

The values above are taken from ChEMBL document CHEMBL4321820, “Identification and Optimization of Mechanism-Based Fluoroallylamine Inhibitors of Lysyl Oxidase-like 2/3” (J Med Chem, 2019).
